ChEMBL document CHEMBL1125197, “Studies on uricosuric diuretics. 4. Three-dimensional structure-activity relationships and receptor mapping of (aryloxy)acetic acid diuretics” (1991)

Tested on: Rattus norvegicus
Experiment: Diuretic activity after peroral administration of 100 mg/Kg in rats
Format: functional, Urine
Summary of the method: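 Seven-week-old Wistar–Imamichi rats, fasted 24 h, in groups of five matched for urine output; forced urination before dosing. Oral dose of 100 mg/kg, suspended in physiological saline with 3% gum arabic at 25 mL/kg. Controls received vehicle alone. Animals kept fasted in separate metabolic cages, with urine collected for 6 h. Urine volume expressed as % of control (100%).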

Structure (SMILES) | Relative activity [%]
O=C(c1cccs1)c1cc2c(c(Cl)c1Cl)O[C@H](C(=O)O)C2 | 400
C[C@]1(c2ccccc2)Cc2cc(OCC(=O)O)c(Cl)c(Cl)c2C1=O | 350
O=C(c1cccs1)c1cc2c(c(Cl)c1Cl)O[C@@H](C(=O)O)C2 | <100
C[C@@]1(c2ccccc2)Cc2cc(OCC(=O)O)c(Cl)c(Cl)c2C1=O | 200
O=C(O)COc1ccc2c(-c3ccccc3F)noc2c1Cl | 250
O=C(O)C1Cc2cc3c(-c4ccccc4)noc3c(Cl)c2O1 (stereo not drawn) | 300
O=C(O)C1Cc2cc(-c3noc4ccccc34)c(Cl)c(Cl)c2O1 (stereo not drawn) | 300
O=C(O)C1Cc2c(c(Cl)c(Cl)c3nc(-c4ccccc4)oc23)O1 (stereo not drawn) | 450
O=C(O)C1Cc2c(c(Cl)cc3c(=O)c4ccccc4oc23)O1 (stereo not drawn) | 300
O=C(O)C1Oc2cc3c(-c4ccccc4)noc3c(Cl)c2O1 (stereo not drawn) | 450
O=C(O)C1Oc2c(Cl)cc3c(-c4ccccc4)noc3c2O1 (stereo not drawn) | 160
O=C(O)COc1cc2oc3ccccc3c(=O)c2cc1Cl | 200
O=C(O)C1Cc2cc3c(=O)c4ccccc4oc3c(Cl)c2O1 (stereo not drawn) | 200
O=C(O)COc1cc2c(=O)c3ccccc3oc2cc1Cl | 200
O=C(O)C1Cc2c(c(Cl)cc3c(-c4ccccc4)noc23)O1 (stereo not drawn) | 120
O=C(c1cccs1)c1cc2c(c(Cl)c1Cl)OC(C(=O)O)C2 (racemic) | 350
CC1(c2ccccc2)Cc2cc(OCC(=O)O)c(Cl)c(Cl)c2C1=O (racemic) [INDACRINONE] | 300
O=C(O)COc1ccc(C(=O)c2cccs2)c(Cl)c1Cl [TICRYNAFEN] | 160
